Results on 55 sequences are retold here after the array DNA melting data of Ke et al. (doi:10.1101/2024.01.08.574731).

The nature of data set [1]: folding enthalpy; higher = less favourable; fluorescence melt of hairpins on a sequencing array, two-state fit. The following applies: sodium 0.088 M. The method, boiled down: (§1)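 On a sequenced MiSeq flow cell, library hairpins with annealed Cy3 and quencher oligos were imaged for Cy3 fluorescence in 2.5 °C steps up to 60 °C, in 50 mM Na-HEPES pH 8.0, 25 mM NaCl. Normalisation used pre-quench Cy3 and control constructs. Bootstrapped two-state fits gave melting temperature and folding enthalpy, combined by inverse variance across four replicates and with fitted temperatures raised by 9.35 °C to match UV melts.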

A short description of data set [2]: melting temperature; fluorescence melt of hairpins on a sequencing array, two-state fit, raised by 9.35 °C to match UV melts. Particulars: sodium 0.088 M. In a few lines: as §1

With GGCTACGAAAGTACCGCC ((((((....)))..))), the folding enthalpy in data set [1] was -23.1 kcal/mol. In data set [2], the Tm came to 48.4 °C.

Take GCATTTTCGAAAGAATGC (((..(((....)))))): the folding enthalpy in data set [1] was -28.4 kcal/mol. For the same sequence, the Tm in data set [2] was 35.5 °C.

GCAGGAACGAAAGTTTGC (((..(((....)))))): the folding enthalpy in data set [1] was -16.6 kcal/mol. The Tm in data set [2] was 36 °C.

For the sequence GATCTACCTGTAGATC ((((((....)))))), the folding enthalpy in data set [1] was -39.4 kcal/mol. In addition, the Tm in data set [2] stood at 52.8 °C.

Consider GCTCCAGGAAACTGAAGC (((.(((....))).))), for which, in data set [1], the folding enthalpy is -32.5 kcal/mol. Further, in data set [2], the Tm came to 38.6 °C.

As for GATCTGGGCCCAGATC ((((((....)))))), the folding enthalpy in data set [1] was -56.3 kcal/mol. Besides, the Tm in data set [2] turned out to be 58.9 °C.

With GCTAAGCGAAAGCATTGC ((.(.((....)).).)), the folding enthalpy in data set [1] is -19.9 kcal/mol. Also, the Tm in data set [2] was found to be 36.2 °C.

As for GATCCACGCCTGGATC ((((((....)))))), in data set [1], the folding enthalpy was -36.9 kcal/mol. In addition, the Tm in data set [2] stood at 52.3 °C.

In the case of GACACAGGAAACTGCGTC (((.(((....))).))), the folding enthalpy in data set [1] was -23.4 kcal/mol. For the same sequence, in data set [2], the Tm was determined as 45.3 °C.

Take GCGTTTGGAAACAAACGC (((((((....))))))): the folding enthalpy in data set [1] is -41.4 kcal/mol. In data set [2], the Tm turned out to be 67.7 °C.

GCTATGCGAAAGCGCAGC (((..((....))..))): the folding enthalpy in data set [1] was -18 kcal/mol. In data set [2], the Tm came out at 36.8 °C.

With GCGACACCTCGC ((((....)))), the folding enthalpy in data set [1] was -29.5 kcal/mol. In data set [2], the Tm amounted to 51.3 °C.

As to GTGCGGGGAAACCCGTAC ((.((((....)))).)), in data set [1], the folding enthalpy was -27.4 kcal/mol. Besides, the Tm in data set [2] is 59.1 °C.

GGATTGTCGAAAGACTCC (((..(((....)))))): the folding enthalpy in data set [1] was -16 kcal/mol. Besides, the Tm in data set [2] worked out at 30.9 °C.

As to GATCGTAGCTACGATC ((((((....)))))), in data set [1], the folding enthalpy was -43.2 kcal/mol. Also, in data set [2], the Tm is 59 °C.

With GCAAACGAAAGTTTTGC ((((((....))).))), the folding enthalpy in data set [1] was -28.5 kcal/mol. Besides, the Tm in data set [2] turned out to be 49.4 °C.

On to GATCTGTGGACAGATC ((((((....)))))), for which, in data set [1], the folding enthalpy is -45.1 kcal/mol. Moreover, the Tm in data set [2] stood at 53.2 °C.

As for GATCGTGAACACGATC ((((((....)))))), the folding enthalpy in data set [1] is -34.5 kcal/mol. Besides, the Tm in data set [2] came to 63.6 °C.

With GTAAAGCCGAAAGGCTAC (((..(((....)))))), the folding enthalpy in data set [1] is -8.48 kcal/mol. In data set [2], the Tm is 35.5 °C.

Turning to GCTAGCGAAAGCTGTAGC ((((((....)))..))), the folding enthalpy in data set [1] is -21.3 kcal/mol. The Tm in data set [2] worked out at 43.1 °C.

For GTGGGGGGAAACCTCCAC ((((.((....)).)))), the folding enthalpy in data set [1] was -44.1 kcal/mol. Also, in data set [2], the Tm came to 54.5 °C.

In the case of GATCGGACGCCCGATC ((((((....)))))), the folding enthalpy in data set [1] is -38 kcal/mol. In addition, the Tm in data set [2] amounted to 57.3 °C.

For GTCAGCGAAAGCTAGAC ((((((....))).))), in data set [1], the folding enthalpy is -22.8 kcal/mol. The Tm in data set [2] amounted to 50.7 °C.

With GAGAGCACGAAAGTGCTC (((..(((....)))))), the folding enthalpy in data set [1] was -7.79 kcal/mol. Further, the Tm in data set [2] was determined as 64.1 °C.

As for GTCTGCGGAAACGCAGGC (.(((((....))))).), the folding enthalpy in data set [1] was -19.6 kcal/mol. For the same sequence, the Tm in data set [2] amounted to 63.9 °C.

Turning to GTATTAGGAAACTAATGC (.(((((....))))).), in data set [1], the folding enthalpy was -28.2 kcal/mol. Also, in data set [2], the Tm was determined as 34.2 °C.

Turning to GGTTTACGAAAGTATACC (((.(((....))).))), the folding enthalpy in data set [1] was -39.3 kcal/mol. Also, in data set [2], the Tm worked out at 45.5 °C.

With GGCAGGCCGAAAGGCGCC (((..(((....)))))), the folding enthalpy in data set [1] is -21.3 kcal/mol. Also, in data set [2], the Tm came out at 59.6 °C.

With GTAGTACGAAAGTATTAC (((.(((....))).))), the folding enthalpy in data set [1] is -31.3 kcal/mol. In addition, the Tm in data set [2] came to 41.5 °C.

Regarding GGTGTCTCGAAAGAGACC (((..(((....)))))), in data set [1], the folding enthalpy is -12.3 kcal/mol. Further, the Tm in data set [2] was determined as 49.4 °C.

For GAGGAGCCGAAAGGCCTC (((..(((....)))))), the folding enthalpy in data set [1] was -11.5 kcal/mol. Moreover, in data set [2], the Tm turned out to be 41.9 °C.

For the sequence GGAAGCCGAAAGGCGTCC (((.(((....))).))), the folding enthalpy in data set [1] is -14.6 kcal/mol. Besides, the Tm in data set [2] was 61.6 °C.

Consider GTTCTCCGAAAGGACAAC (((.(((....))).))), for which, in data set [1], the folding enthalpy was -15.6 kcal/mol. The Tm in data set [2] came out at 30 °C.

Regarding GCGGTCGAAAGACTACGC ((((((....)))..))), in data set [1], the folding enthalpy is -25.1 kcal/mol. In addition, the Tm in data set [2] was found to be 54.3 °C.

With GATCGGTAACCCGATC ((((((....)))))), the folding enthalpy in data set [1] is -32.7 kcal/mol. Besides, the Tm in data set [2] turned out to be 54.3 °C.

For the sequence GTGACTGCGAAAGCACAC (((..(((....)))))), the folding enthalpy in data set [1] is -8.82 kcal/mol. In data set [2], the Tm came to 38.8 °C.

On to GATTCCGAAAGGAATATC ((((((....)))..))), for which the folding enthalpy in data set [1] is -17.4 kcal/mol. The Tm in data set [2] was found to be 46.6 °C.

Consider CCCATGAAAATGGG (((((....))))), for which, in data set [1], the folding enthalpy was -20.9 kcal/mol. In data set [2], the Tm came out at 51.2 °C.

As for GATCGGAGGTCCGATC ((((((....)))))), the folding enthalpy in data set [1] is -31.5 kcal/mol. The Tm in data set [2] amounted to 57.6 °C.

Regarding GATCTCAGAGGAGATC ((((((....)))))), the folding enthalpy in data set [1] was -32.9 kcal/mol. In data set [2], the Tm came to 50.8 °C.

For GGGTACCGAAAGGTGCCC (((.(((....))).))), the folding enthalpy in data set [1] is -29.2 kcal/mol. Moreover, the Tm in data set [2] was found to be 68.7 °C.

As for CGTAAACGGAAACGTACG (((..(((....)))))), in data set [1], the folding enthalpy is -23.5 kcal/mol. For the same sequence, the Tm in data set [2] was 34.8 °C.

Regarding CGCCCACGGAAACGTGCG (((..(((....)))))), in data set [1], the folding enthalpy was -12.3 kcal/mol. For the same sequence, the Tm in data set [2] is 37.1 °C.

On to GTGCAAGGAAACTTGTAC ((.((((....)))).)), for which the folding enthalpy in data set [1] is -32.5 kcal/mol. Also, in data set [2], the Tm came to 45 °C.

As to GGCCTTCGAAAGAATGCC (((.(((....))).))), the folding enthalpy in data set [1] was -33.1 kcal/mol. Also, the Tm in data set [2] was 48.3 °C.

GCTGTCCGAAAGGAAAGC (((.(((....))).))): the folding enthalpy in data set [1] was -37.8 kcal/mol. The Tm in data set [2] was found to be 53.7 °C.

Take GAATGTGGAAACGCATTC (((((.(....).))))): in data set [1], the folding enthalpy was -37.5 kcal/mol. Further, the Tm in data set [2] was determined as 46 °C.

For the sequence GATCGAGGAAACCCGATC (((((.(....).))))), the folding enthalpy in data set [1] was -33.1 kcal/mol. Besides, in data set [2], the Tm is 47.8 °C.

For the sequence GTAAACTCGAAAGAGTAC (((..(((....)))))), in data set [1], the folding enthalpy is -11.9 kcal/mol. The Tm in data set [2] was found to be 31 °C.

Turning to GCGGTTGACCGC ((((....)))), the folding enthalpy in data set [1] is -24.7 kcal/mol. The Tm in data set [2] came out at 63.9 °C.

For GTCGACGGAAACGTCAAC ((.((((....)))).)), in data set [1], the folding enthalpy is -15.6 kcal/mol. Also, in data set [2], the Tm came to 43.5 °C.

Turning to GTCTGAGGAAACTCGGAC (((.(((....))).))), in data set [1], the folding enthalpy was -36.2 kcal/mol. Further, the Tm in data set [2] was 49.4 °C.

Turning to GCTACGCGAAAGCCGAGC (((..((....))..))), in data set [1], the folding enthalpy was -15.6 kcal/mol. The Tm in data set [2] was 43.4 °C.

Take GATGAACCGAAAGGTATC (((..(((....)))))): the folding enthalpy in data set [1] is -12.9 kcal/mol. Also, the Tm in data set [2] amounted to 28.8 °C.

Take GATCCTAAAAGGATC ((((((...)))))): the folding enthalpy in data set [1] is -36.3 kcal/mol. Also, the Tm in data set [2] amounted to 54.3 °C.
